Reference: paper PMC3288537 (ACS Chemical Biology, 2011)

Experiments:
Type in all cases: biochemical
[1] = molecular target: VHR (Homo sapiens, UniProt P51452); test: Dose-response OMFP phosphatase assay, VHR; settings: read-out: IC50 VHR; OMFP substrate
[2] = molecular target: T1, PTP-SL (Homo sapiens, UniProt Q15256); test: Dose-response OMFP phosphatase assay, PTP-SL; settings: read-out: IC50 PTP-SL; OMFP substrate
T1 sequence (Q15256 22-657): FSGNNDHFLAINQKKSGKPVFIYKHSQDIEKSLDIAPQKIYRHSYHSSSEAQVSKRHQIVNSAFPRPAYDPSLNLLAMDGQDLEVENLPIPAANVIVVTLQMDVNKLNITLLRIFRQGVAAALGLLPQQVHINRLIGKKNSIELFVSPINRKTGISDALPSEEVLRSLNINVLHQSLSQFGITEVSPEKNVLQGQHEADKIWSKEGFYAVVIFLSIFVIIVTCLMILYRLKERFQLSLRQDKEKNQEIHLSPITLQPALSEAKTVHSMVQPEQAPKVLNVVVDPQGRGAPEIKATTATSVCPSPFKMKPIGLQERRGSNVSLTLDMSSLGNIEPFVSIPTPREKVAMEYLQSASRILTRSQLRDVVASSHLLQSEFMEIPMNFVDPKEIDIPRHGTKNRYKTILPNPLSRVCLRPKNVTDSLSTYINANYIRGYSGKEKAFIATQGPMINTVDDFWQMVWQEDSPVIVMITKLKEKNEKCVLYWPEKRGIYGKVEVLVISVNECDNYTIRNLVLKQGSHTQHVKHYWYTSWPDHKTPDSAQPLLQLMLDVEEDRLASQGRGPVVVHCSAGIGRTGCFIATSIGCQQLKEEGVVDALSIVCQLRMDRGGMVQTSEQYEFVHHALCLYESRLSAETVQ

[3] = molecular target: T2, TCPTP (Homo sapiens, UniProt P17706); test: Dose-response OMFP phosphatase assay, TCPTP; settings: read-out: IC50 TCPTP; OMFP substrate
T2 sequence (P17706 1-415): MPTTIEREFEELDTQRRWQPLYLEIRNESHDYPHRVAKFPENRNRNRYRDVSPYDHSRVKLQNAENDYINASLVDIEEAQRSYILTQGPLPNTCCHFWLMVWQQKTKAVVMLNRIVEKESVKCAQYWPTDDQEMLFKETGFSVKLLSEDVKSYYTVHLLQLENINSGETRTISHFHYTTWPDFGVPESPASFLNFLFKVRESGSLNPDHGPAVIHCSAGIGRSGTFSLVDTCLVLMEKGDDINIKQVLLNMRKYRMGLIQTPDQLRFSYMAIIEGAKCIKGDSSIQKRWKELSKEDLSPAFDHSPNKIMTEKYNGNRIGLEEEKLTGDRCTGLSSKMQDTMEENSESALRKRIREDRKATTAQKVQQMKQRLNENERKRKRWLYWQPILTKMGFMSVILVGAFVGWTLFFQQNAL
Outline: (§1)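 Ten-point 2-fold dilution series of test compound prepared in DMSO. Fluorescence (ex 485/em 528 nm) read in kinetic mode over 10 min; progress-curve slopes taken as activity. IC50 by nonlinear regression (sigmoidal, variable slope).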

[4] = molecular target: T3, SHP2 (Homo sapiens, UniProt Q06124); test: Dose-response OMFP phosphatase assay, SHP2; settings: read-out: IC50 SHP2; OMFP substrate
T3 sequence (Q06124 1-593): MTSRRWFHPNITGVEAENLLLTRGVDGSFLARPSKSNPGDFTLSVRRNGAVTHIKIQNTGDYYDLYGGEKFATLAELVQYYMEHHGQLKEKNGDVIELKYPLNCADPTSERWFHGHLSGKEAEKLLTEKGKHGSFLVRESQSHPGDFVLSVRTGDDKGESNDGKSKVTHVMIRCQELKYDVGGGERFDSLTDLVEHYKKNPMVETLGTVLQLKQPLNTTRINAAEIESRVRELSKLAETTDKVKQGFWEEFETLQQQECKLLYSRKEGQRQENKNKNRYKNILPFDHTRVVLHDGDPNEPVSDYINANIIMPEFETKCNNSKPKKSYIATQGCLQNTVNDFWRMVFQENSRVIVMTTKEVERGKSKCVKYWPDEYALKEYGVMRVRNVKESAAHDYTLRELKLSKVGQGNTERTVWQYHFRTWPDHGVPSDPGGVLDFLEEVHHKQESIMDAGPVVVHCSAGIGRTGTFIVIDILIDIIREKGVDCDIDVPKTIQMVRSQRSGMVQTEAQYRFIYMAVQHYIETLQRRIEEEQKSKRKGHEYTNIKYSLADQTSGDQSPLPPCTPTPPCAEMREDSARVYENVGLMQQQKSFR
Outline: as §1

[5] = molecular target: T4, HePTP-DM (K105A/T106A double mutant) (Homo sapiens, UniProt P35236, K126A/T127A); test: Dose-response OMFP phosphatase assay, HePTP K105A/T106A double mutant; settings: read-out: IC50 HePTP-DM
T4 sequence (P35236 22-360 K126A/T127A limits assumed): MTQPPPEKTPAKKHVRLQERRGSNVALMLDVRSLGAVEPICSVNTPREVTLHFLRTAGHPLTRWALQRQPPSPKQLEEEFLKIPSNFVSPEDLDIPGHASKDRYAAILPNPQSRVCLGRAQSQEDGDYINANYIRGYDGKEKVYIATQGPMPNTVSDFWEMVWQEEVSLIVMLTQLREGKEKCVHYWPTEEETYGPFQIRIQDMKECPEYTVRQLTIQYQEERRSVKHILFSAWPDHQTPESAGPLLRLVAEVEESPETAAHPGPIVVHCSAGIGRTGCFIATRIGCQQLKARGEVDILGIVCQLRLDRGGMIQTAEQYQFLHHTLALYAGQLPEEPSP

[6] = molecular target: T5, HePTP (Homo sapiens, UniProt P35236); test: Michaelis-Menten kinetic studies with OMFP; settings: various inhibitor and substrate concentrations
T5 sequence (P35236 1-360): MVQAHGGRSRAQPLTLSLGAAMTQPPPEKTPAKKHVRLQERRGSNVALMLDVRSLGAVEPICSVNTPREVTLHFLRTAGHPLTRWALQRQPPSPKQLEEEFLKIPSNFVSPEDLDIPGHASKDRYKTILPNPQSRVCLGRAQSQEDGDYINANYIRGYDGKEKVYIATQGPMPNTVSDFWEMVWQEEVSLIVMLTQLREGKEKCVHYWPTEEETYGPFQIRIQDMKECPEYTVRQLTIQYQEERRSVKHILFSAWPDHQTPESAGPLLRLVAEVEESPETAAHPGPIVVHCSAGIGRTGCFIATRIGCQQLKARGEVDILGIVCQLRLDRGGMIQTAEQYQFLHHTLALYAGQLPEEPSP
Outline: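 Started by adding OMFP at 0–400 μM. Initial rates read by fluorescence (ex 485/em 528 nm), corrected with no-enzyme controls. Eadie-Hofstee plots drawn; competing models compared by AICc.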

VHR, sequence (P51452 whole entry, species assumed): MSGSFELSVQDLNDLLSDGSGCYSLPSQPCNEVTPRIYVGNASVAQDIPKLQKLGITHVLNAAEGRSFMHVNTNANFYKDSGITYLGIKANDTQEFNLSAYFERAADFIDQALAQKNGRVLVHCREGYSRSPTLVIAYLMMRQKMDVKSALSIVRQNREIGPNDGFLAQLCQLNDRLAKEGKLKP

Q: Which IC50 [1] does the source give for `O=C(O)c1ccccc1-c1ccc(/C=c2\sc3nc4cc(Br)cnc4n3c2=O)o1` [Compound 1] here?
A: 1900 nM

Q: What about the IC50 [2] of the same compound?
A: 1100 nM

Q: And the IC50 [3]?
A: 1000 nM

Q: And the IC50 [4]?
A: 1100 nM

Q: And the IC50 [5]?
A: 6600 nM

Q: And the inhibition pattern [6]?
A: mixed inhibition pattern
